# Test results from ChEMBL document CHEMBL1147694, “Synthesis and biological activity of conjugates between paclitaxel and the cell delivery vector penetratin” (Bioorg Med Chem Lett, 2006).
# Experiments:
# A549 [1] = test: Antiproliferative activity against human A549 cell line by MTT assay after 72 hrs; assay type: functional, cell-based
# Outline: (§1)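 Human tumour cells, MCF7 (breast) and A549 (lung), were exposed to test compounds for 72 h, and growth was read by MTT assay. IC50 is the concentration giving 50% growth inhibition, taken as the mean of three independent experiments.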
# MCF7 [2] = test: Antiproliferative activity against human MCF7 cell line by MTT assay after 72 hrs; assay type: functional, cell-based; outline: as §1
# MCF7 [3] = test: Antiproliferative activity against human MCF7 cell line by MTT assay after 1 hr; assay type: functional, cell-based; conditions: MCF7, 1 h
# Outline: (§2)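 Cells were exposed to the conjugates for a short 1 h period, and viability was then quantified by MTT assay.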
# A549 [4] = test: Antiproliferative activity against human A549 cell line by MTT assay after 1 hr; assay type: functional, cell-based; conditions: A549, 1 h; outline: as §2
# [5] = Half life in tissue culture medium; assay type: ADME
# Outline: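 Compounds were dissolved in DMEM with 10% foetal calf serum at 1 to 40 (concentration range) and incubated at 37 °C. Aliquots were withdrawn over time and analysed by RP-HPLC and mass spectrometry to give half-life. Analytical RP-HPLC used a MeCN gradient in water with 0.1% TFA over 20 min at 25 °C.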
# [6] = Aqueous solubility of the compound; assay type: physicochemical
# [7] = Homo sapiens, A549, 72 h, read-out: IC50
# [8] = Homo sapiens, MCF7, 72 h, read-out: IC50
Molecule,IC50 (A549 [1]; [7]) [nM],IC50 (MCF7 [2]; [8]) [nM],IC50 (MCF7 [3]) [nM],IC50 (A549 [4]) [nM],half-life [5] [h],solubility [6] [µg/mL],IC50 (MCF7 [2]; mcf7),IC50 (A549 [1]; a549)
CC[C@H](C)[C@H](NC(=O)[C@H](CCCCN)NC(=O)[C@@H](NC(=O)[C@H](CCC(N)=O)NC(=O)[C@H](CCCN=C(N)N)NC(=O)CC(N)CSC1CC(=O)N(CCC(=O)O[C@@H](C(=O)O[C@@H]2C(C)=CC3[C@@H](OC(C)=O)C(=O)[C@@]4(C)[C@H]([C@H](OC(=O)c5ccccc5)[C@@]2(O)C3(C)C)[C@]2(OC(C)=O)CO[C@@H]2C[C@@H]4O)[C@@H](NC(=O)c2ccccc2)c2ccccc2)C1=O)[C@@H](C)CC)C(=O)N[C@@H](Cc1c[nH]c2ccccc12)C(=O)N[C@@H](Cc1ccccc1)C(=O)N[C@@H](CCC(N)=O)C(=O)N[C@@H](CC(N)=O)C(=O)N[C@@H](CCCN=C(N)N)C(=O)N[C@@H](CCCN=C(N)N)C(=O)N[C@@H](CCSC)C(=O)N[C@@H](CCCCN)C(=O)N[C@@H](Cc1c[nH]c2ccccc12)C(=O)N[C@@H](CCCCN)C(=O)N[C@@H](CCCCN)C(=O)O (stereo partly specified),270,,,,,,,
CSCC[C@H](NC(=O)[C@H](CCCN=C(N)N)NC(=O)[C@H](CCCN=C(N)N)NC(=O)CC(N)CSC1CC(=O)N(CCC(=O)O[C@@H](C(=O)O[C@@H]2C(C)=CC3[C@@H](OC(C)=O)C(=O)[C@@]4(C)[C@H]([C@H](OC(=O)c5ccccc5)[C@@]2(O)C3(C)C)[C@]2(OC(C)=O)CO[C@@H]2C[C@@H]4O)[C@@H](NC(=O)c2ccccc2)c2ccccc2)C1=O)C(=O)N[C@@H](CCCCN)C(=O)N[C@@H](Cc1c[nH]c2ccccc12)C(=O)N[C@@H](CCCCN)C(=O)N[C@@H](CCCCN)C(N)=O (stereo partly specified),< 15,< 15,325,43,> 8,> 10000,,
CC(=O)O[C@H]1C(=O)[C@@]2(C)[C@H]([C@H](OC(=O)c3ccccc3)[C@]3(O)C[C@H](OC(=O)[C@H](O)[C@@H](NC(=O)c4ccccc4)c4ccccc4)C(C)=C1C3(C)C)[C@]1(OC(C)=O)CO[C@@H]1C[C@@H]2O [PACLITAXEL],< 15,< 15,43,28,,< 10,,
CC[C@H](C)[C@H](NC(=O)[C@H](CCCCN)NC(=O)[C@@H](NC(=O)[C@H](CCC(N)=O)NC(=O)[C@@H](N)CCCNC(=N)N)[C@@H](C)CC)C(=O)N[C@@H](Cc1c[nH]c2ccccc12)C(=O)N[C@@H](Cc1ccccc1)C(=O)N[C@@H](CCC(N)=O)C(=O)N[C@@H](CC(N)=O)C(=O)N[C@@H](CCCNC(=N)N)C(=O)N[C@@H](CCCNC(=N)N)C(=O)N[C@@H](CCSC)C(=O)N[C@@H](CCCCN)C(=O)N[C@@H](Cc1c[nH]c2ccccc12)C(=O)N[C@@H](CCCCN)C(=O)N[C@@H](CCCCN)C(N)=O [PENETRATIN],,,,,,,Not Active,Not Active

# Other lines, results leading:
IC50 (A549 [1]; [7]) [nM],IC50 (MCF7 [2]; [8]) [nM],IC50 (MCF7 [3]) [nM],IC50 (A549 [4]) [nM],half-life [5] [h],solubility [6] [µg/mL],IC50 (MCF7 [2]; mcf7),IC50 (A549 [1]; a549),Molecule
< 15,< 17,202,618,> 8,,,,CC[C@H](C)[C@H](NC(=O)[C@H](CCCCN)NC(=O)[C@@H](NC(=O)[C@H](CCC(N)=O)NC(=O)[C@H](CCCN=C(N)N)NC(=O)CC(N)CSC1CC(=O)N(CCC(=O)O[C@@H](C(=O)O[C@@H]2C(C)=CC3[C@@H](OC(C)=O)C(=O)[C@@]4(C)[C@H]([C@H](OC(=O)c5ccccc5)[C@@]2(O)C3(C)C)[C@]2(OC(C)=O)CO[C@@H]2C[C@@H]4O)[C@@H](NC(=O)c2ccccc2)c2ccccc2)C1=O)[C@@H](C)CC)C(=O)N[C@@H](Cc1c[nH]c2ccccc12)C(=O)N[C@@H](Cc1ccccc1)C(=O)N[C@@H](CCC(N)=O)C(=O)N[C@@H](CC(N)=O)C(=O)N[C@@H](CCCN=C(N)N)C(=O)N[C@@H](CCCN=C(N)N)C(=O)N[C@@H](CCSC)C(=O)N[C@@H](CCCCN)C(=O)N[C@@H](Cc1c[nH]c2ccccc12)C(=O)N[C@@H](CCCCN)C(=O)N[C@@H](CCCCN)C(N)=O (stereo partly specified)
,,,,,,Not Active,Not Active,H-RRMKWKK-NH2
